# Data: the RNAGym collection of RNA variant scans (doi:10.1101/gad.245936.114)
# This sample holds only a part of the variants without activity.
# B1: tRNA (parent)
# chain: CUCUCGGUAGCCAAGUUGGUUUAAGGCGCAAGACUUUAAUUUAUCACUACGAAAUCUUGAGAUCGGGCGUUCGACUCGCCCCCGGGAGAUUUUUUCCUCGAGCAA
# Variants of: B1
# Assay: nonsense suppression (GFP-seq) (ratio to wild type); higher = more function; SUP4oc tRNA, yeast GFP reporter sort-seq
# Method in brief: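 Raffinose/galactose medium with 80 mg/L adenine was used to grow yeast carrying genome-integrated tRNA variants (~3% random-mutation library), RFP, and a galactose-driven GFP ochre reporter. Cells went into GFP/RFP bins, which were Illumina-sequenced, and variants with ≥100 reads and ≥30 cells were scored. Nonsense suppression (GFPSEQ) is the per-bin median GFP/RFP weighted by estimated cell share and expressed relative to the unmutated parent tRNA.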
row,Variant,nonsense suppression
1,C11U G18C U20G U76G,≤ 0.026
2,C12U A23G,0.0776
3,A13C G67A,0.0799
4,C11G U16G U58A G61A G67C,≤ 0.026
5,U2C A30U A31G A62G G67A G86C,≤ 0.026
6,C12U C81A,0.0405
7,A9G A54U U70C,≤ 0.026
8,C34U G65A U70A,≤ 0.026
9,U4C U21C G67A,0.0868
10,U71G A89U,≤ 0.026
11,G18A A54U,≤ 0.026
12,C11U C68A U76C C83G,≤ 0.026
13,U20C A89U,0.0684
14,G15U G19A A54U A62G C79A,≤ 0.026
15,G7A U76C G88U,≤ 0.026
16,C34U A74C C79A,≤ 0.026
17,A31C A60U C75A,1.23
18,U20A A60U C79U,0.212
19,G15A A24G C29G A60C,≤ 0.026
20,C1A A13U,≤ 0.026
21,A30G G73A C75A,0.318
22,A31G G61A,0.8
23,U4A U16A,0.215
24,C11U A89C,≤ 0.026

row,Variant,nonsense suppression
1,A13G A54C G69U G86U,≤ 0.026
2,C56A G65C,≤ 0.026
3,A9C A31G C68G G86A,≤ 0.026
4,U57A G85A,0.165
5,A9U C75U,0.656
6,U16G C27G,≤ 0.026
7,U63G U70C C75U,0.099
8,A9G C27U,0.0421
9,U21C A60U C68U,1.05
10,G61C C64U C68G G84A,≤ 0.026
11,U4A A30G,0.0267
12,C5U U21A,≤ 0.026
13,C5A G59C,≤ 0.026
14,C5A A24U G66A,≤ 0.026
15,G7U C82A,1.02
16,C79U,0.879
17,A31C C72G G78U,≤ 0.026
18,G73A G85U,0.285
19,A13U U16C U63G,0.18
20,C11U G78U,≤ 0.026
21,C34A A54U U71A C75A,≤ 0.026
22,C5G G78U,0.0283
23,A9C C11A C75A,≤ 0.026
24,A54C U63C,0.729

row,Variant,nonsense suppression
1,C5G G84U,0.475
2,A33G G84U,0.222
3,A33U U71A,≤ 0.026
4,G26C U55A,≤ 0.026
5,A23G G67U,≤ 0.026
6,C3U G73A,0.0656
7,C3G G65C C79U,≤ 0.026
8,A31U A62U,0.0539
9,A62G C75U C83A,≤ 0.026
10,A24G C79G G86C,≤ 0.026
11,C34G G78C,≤ 0.026
12,G61U A62U,0.0397
13,U2A U55C,0.0451
14,U4A C11U C34U,≤ 0.026
15,U2G A33C A60U G73C,≤ 0.026
16,C12U C56U,≤ 0.026
17,G25U G73U,≤ 0.026
18,G28C G61A U63C,0.041
19,C3G G59A G78U A87U,≤ 0.026
20,G61U U76C,0.911
21,C29U G85A,1.14
22,G26U G65C U71A G78U,≤ 0.026
23,C29A A30C,≤ 0.026
24,U70G C75U,≤ 0.026

row,Variant,nonsense suppression
1,C12U C82U,0.32
2,G65U G85A,≤ 0.026
3,U2A C3G C27G C29G A33U,≤ 0.026
4,U8A A14U U20A A74C,≤ 0.026
5,A24C C79U,0.209
6,A30U G84U,0.423
7,U21G G65A,0.0483
8,C3A U20A G28A,≤ 0.026
9,C11G U35C A74U C82A,≤ 0.026
10,U4C U17G G25C G66U U70C G84U,≤ 0.026
11,G61C C79U,0.202
12,G18A G25U C27U G67C,≤ 0.026
13,C29G C34G,≤ 0.026
14,G59C A87U,≤ 0.026
15,G6C U71A,≤ 0.026
16,G15A C75A,0.854
17,U17A U70G,≤ 0.026
18,U20C C80U,0.036
19,U16C C81G,≤ 0.026
20,U17G A24C,0.653
21,A13U A24G G61C,0.0375
22,U63C C81U,0.142
23,C3G U8G U21C C34U,≤ 0.026
24,U22A G86U,0.033

row,Variant,nonsense suppression
1,G84A G88U,≤ 0.026
2,G32C C34G U35C,≤ 0.026
3,U4G G18C G28A A74G,≤ 0.026
4,A33C U35C C83A,≤ 0.026
5,U16G G85U,1.06
6,U55G U63A G86C,≤ 0.026
7,G61C G67A,0.0647
8,U2A A24G G25A,≤ 0.026
9,U22G G78U G85A,0.788
10,A13U C27U,0.209
11,A24U C82U,0.0571
12,U2G G78U,0.0774
13,U21G A54U C75U,1.23
14,C27G U58A U63A,≤ 0.026
15,C12G G15A G19U,≤ 0.026
16,C80U G88A,0.0263
17,U4C U55A G67A C79G C83G,≤ 0.026
18,U35G G85U,≤ 0.026
19,U17C U21G,0.801
20,G7C A14G U22A A24U G85C,≤ 0.026
21,A31U C64U C72U,≤ 0.026
22,U16C A30G,1.17
23,U16A G85A,1.03
24,C12U A24U,0.118

row,Variant,nonsense suppression
1,G61C A74U C83G,≤ 0.026
2,G66C G85A,≤ 0.026
3,A9C U21C A24U U63A G69U,≤ 0.026
4,G18U G19A,≤ 0.026
5,C1G G6U G66U G73U,≤ 0.026
6,U55C U63C,0.156
7,C3G U55C,0.152
8,G32U U63A C82U,0.0283
9,A54U U63G,0.659
10,C1U G26A G69U C79U,≤ 0.026
11,A23G A24C C34U C72A A89U,≤ 0.026
12,A54C G86C,0.0725
13,A9U A30G,0.0995
14,C12A G78A,0.045
15,C5A A14G,≤ 0.026
16,U4C U22G G26U G73C G78C,≤ 0.026
17,C11G G15U G78C,≤ 0.026
18,C29G A87G,≤ 0.026
19,C1G U4G G78C,≤ 0.026
20,C5U C80G,≤ 0.026
21,A31U G85A,0.164
22,G65C G66C U76C,0.793
23,G7U U58G C80G,≤ 0.026
24,A33G A54U,0.0526

row,Variant,nonsense suppression
1,C5G A87U,≤ 0.026
2,G18C G88A,0.135
3,C5A G18U U76C G86A,≤ 0.026
4,U22A,1.13
5,U63A G78A,0.06
6,A9C A60U,0.575
7,U21C U63A,1.12
8,A23C C82G,≤ 0.026
9,U4C C34A,0.0274
10,G32A C79A G88A,≤ 0.026
11,G6A A24G C27A C29G,≤ 0.026
12,A23G G78A,0.0355
13,A60U C79U,0.761
14,C82U G85A,0.99
15,C11A U58A G69A,≤ 0.026
16,C11U G61C A87U,≤ 0.026
17,G85C A89C,≤ 0.026
18,U8C U70G A74C G84C,0.0541
19,C12A A89G,≤ 0.026
20,C1U A14U,≤ 0.026
21,C3U U20G G85A,0.214
22,G61A U63G,0.227
23,C81U,1.16
